In brackets after ≈: the same amount, converted by molar mass.
Experiments:
Assay type in all cases: functional
Klebsiella aerogenes = test: Minimum inhibitory concentration against aerobic organism Enterobacter aerogenes strain 2906
Method in brief: (§1)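 Agar-dilution MIC in µg/mL against aerobic bacterial strains on tryptocase soy agar, with inoculum applied as spots. Most series used 10^5 cfu per spot, and a later series used 10^4 cfu per spot. In some tables, footnoted strains were instead tested on Mueller-Hinton or nutrient agar. β-Lactamase-producing strains are flagged.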

Pseudomonas aeruginosa = test: Minimum inhibitory concentration against aerobic organism Pseudomonas aeruginosa strain 2835; method in brief: as §1
Serratia marcescens = test: Minimum inhibitory concentration against aerobic organism Serratia marcescens strain 2852; method in brief: as §1
Shigella = test: Minimum inhibitory concentration against aerobic organism Shigella species strain 2880; method in brief: as §1
Proteus mirabilis = test: Minimum inhibitory concentration against aerobic organism Proteus mirabilis strain 2830; method in brief: as §1
[1] = Minimum inhibitory concentration against aerobic organism Salmonella schottmuelleri strain 2837; method in brief: as §1
Escherichia coli = test: MIC against aerobic organism Escherichia coli strain 2891; method in brief: as §1
Klebsiella pneumoniae = test: Minimum inhibitory concentration against aerobic organism Klebsiella pneumoniae strain 2882; method in brief: as §1
Enterococcus faecalis = test: Minimum inhibitory concentration against aerobic organism Streptococcus faecalis strain 2864; method in brief: as §1
Proteus vulgaris = test: Minimum inhibitory concentration against aerobic organism Proteus vulgaris strain 2829; method in brief: as §1
Enterobacter cloacae = test: Minimum inhibitory concentration against aerobic organism Enterobacter cloacae strain 2646; method in brief: as §1
Staphylococcus aureus = test: Minimum inhibitory concentration against aerobic organism Staphylococcus aureus strain 2868; method in brief: as §1
Morganella morganii = test: Minimum inhibitory concentration against aerobic organism Morganella morganii strain 2833; method in brief: as §1
Streptococcus pyogenes = test: Minimum inhibitory concentration against aerobic organism Streptococcus pyogenes strain 3124; method in brief: as §1
[2] = Klebsiella aerogenes, read-out: MIC
[3] = Serratia marcescens, read-out: MIC
[4] = Proteus mirabilis, read-out: MIC
[5] = Escherichia coli, read-out: MIC
[6] = Klebsiella pneumoniae, read-out: MIC
[7] = Proteus vulgaris, read-out: MIC
[8] = Enterobacter cloacae, read-out: MIC
[9] = Staphylococcus aureus, read-out: MIC
[10] = Morganella morganii, read-out: MIC
[11] = Streptococcus pyogenes, read-out: MIC

| Structure (SMILES) | MIC (Klebsiella aerogenes; [2]) [µg/mL] | MIC (Pseudomonas aeruginosa) [µg/mL] | MIC (Serratia marcescens; [3]) [µg/mL] | MIC (Shigella; Shigella, read-out: MIC) [µg/mL] | MIC (Proteus mirabilis; [4]) [µg/mL] | MIC ([1]; Salmonella, read-out: MIC) [µg/mL] | MIC (Escherichia coli; [5]) [µg/mL] | MIC (Klebsiella pneumoniae; [6]) [µg/mL] | MIC (Enterococcus faecalis) [µg/mL] | MIC (Proteus vulgaris; [7]) [µg/mL] | MIC (Enterobacter cloacae; [8]) [µg/mL] | MIC (Staphylococcus aureus; [9]) [µg/mL] | MIC (Morganella morganii; [10]) [µg/mL] | MIC (Streptococcus pyogenes; [11]) [µg/mL] | other results |
| --- | --- | --- | --- | --- | --- | --- | --- | --- | --- | --- | --- | --- | --- | --- | --- |
| CC(=O)OCC1=C(C(=O)[O-])N2C(=O)[C@@H](Nc3cc[n+](COCC(Cl)(Cl)Cl)cc3)[C@H]2SC1 | 32 (≈ 62.6 µM) | > 128 | > 128 | < 0.06 | > 128 | < 0.06 | < 0.06 | < 0.06 | 128 (≈ 251 µM) | 32 (≈ 62.6 µM) | 0.125 (≈ 0.245 µM) | 8 (≈ 15.7 µM) | > 128 | – | – |
| Cc1c[n+](C)ccc1N[C@@H]1C(=O)N2C(C(=O)[O-])=C(CSc3nnnn3C)CS[C@H]12 | 8 (≈ 18.5 µM) | > 128 | > 128 | 16 (≈ 36.9 µM) | 16 (≈ 36.9 µM) | 128 (≈ 295 µM) | 8 (≈ 18.5 µM) | 16 (≈ 36.9 µM) | > 128 | 1 (≈ 2.31 µM) | 16 (≈ 36.9 µM) | > 128 | 16 (≈ 36.9 µM) | 32 (≈ 73.8 µM) | – |
| Cn1nnnc1SCC1=C(C(=O)[O-])N2C(=O)[C@@H](Nc3cc[n+](COCc4ccccc4)cc3)[C@H]2SC1 | 128 (≈ 244 µM) | > 128 | > 128 | 1 (≈ 1.9 µM) | > 128 | 1 (≈ 1.9 µM) | 1 (≈ 1.9 µM) | 2 (≈ 3.81 µM) | > 128 | 128 (≈ 244 µM) | 16 (≈ 30.4 µM) | 16 (≈ 30.4 µM) | > 128 | – | – |
| Cc1ccccc1-[n+]1ccc(N[C@@H]2C(=O)N3C(C(=O)[O-])=C(CSc4nnnn4C)CS[C@H]23)cc1 | > 128 | > 128 | > 128 | 1 (≈ 2.02 µM) | > 128 | 2 (≈ 4.04 µM) | 2 (≈ 4.04 µM) | 128 (≈ 258 µM) | > 128 | 2 (≈ 4.04 µM) | > 128 | 32 (≈ 64.6 µM) | > 128 | 0.25 (≈ 0.504 µM) | – |
| C[n+]1ccc(NC(C(=O)NC2C(=O)N3C2SC(C)(C)[C@@H]3C(=O)[O-])c2ccccc2)cc1 (stereo partly specified) | – | – | – | 25 (≈ 56.8 µM) | – | 6.25 (≈ 14.2 µM) | > 100 | > 100 | 12.5 (≈ 28.4 µM) | – | > 100 | 3.12 (≈ 7.08 µM) | – | < 0.39 | – |
| CC1(C)SC2C(Nc3cc[n+](Cc4ccccc4)cc3)C(=O)N2[C@H]1C(=O)[O-] (stereo partly specified) | – | – | – | 0.25 (≈ 0.652 µM) | – | 0.125 (≈ 0.326 µM) | 4 (≈ 10.4 µM) | 16 (≈ 41.7 µM) | 128 (≈ 334 µM) | – | 4 (≈ 10.4 µM) | 64 (≈ 167 µM) | – | 0.25 (≈ 0.652 µM) | – |
| Cn1nnnc1SCC1=C(C(=O)[O-])N2C(=O)[C@@H](Nc3cc[n+](C)cc3)[C@H]2SC1 (stereo in doubt; 15a) | – | – | – | – | – | – | – | – | – | – | – | – | – | – | MIC (Streptococcus pyogenes): 2 µg/mL (≈ 4.77 µM); MIC (Klebsiella aerogenes): 0.5 µg/mL (≈ 1.19 µM); MIC (Serratia marcescens): 1 µg/mL (≈ 2.38 µM); MIC (Shigella): 1 µg/mL (≈ 2.38 µM); MIC (Proteus mirabilis): 8 µg/mL (≈ 19.1 µM); MIC [1]: 8 µg/mL (≈ 19.1 µM); MIC (Escherichia coli): 0.5 µg/mL (≈ 1.19 µM); MIC (Klebsiella pneumoniae): 8 µg/mL (≈ 19.1 µM); MIC (Proteus vulgaris): 0.25 µg/mL (≈ 0.596 µM); MIC (Enterobacter cloacae): 1 µg/mL (≈ 2.38 µM); MIC (Staphylococcus aureus): 64 µg/mL (≈ 153 µM); MIC (Morganella morganii): 4 µg/mL (≈ 9.54 µM) |

Continued, in another order:

| MIC (Klebsiella aerogenes; [2]) [µg/mL] | MIC (Pseudomonas aeruginosa) [µg/mL] | MIC (Serratia marcescens; [3]) [µg/mL] | MIC (Shigella; Shigella, read-out: MIC) [µg/mL] | MIC (Proteus mirabilis; [4]) [µg/mL] | MIC ([1]; Salmonella, read-out: MIC) [µg/mL] | MIC (Escherichia coli; [5]) [µg/mL] | MIC (Klebsiella pneumoniae; [6]) [µg/mL] | MIC (Enterococcus faecalis) [µg/mL] | MIC (Proteus vulgaris; [7]) [µg/mL] | MIC (Enterobacter cloacae; [8]) [µg/mL] | MIC (Staphylococcus aureus; [9]) [µg/mL] | MIC (Morganella morganii; [10]) [µg/mL] | MIC (Streptococcus pyogenes; [11]) [µg/mL] | Structure (SMILES) | other results |
| --- | --- | --- | --- | --- | --- | --- | --- | --- | --- | --- | --- | --- | --- | --- | --- |
| 128 (≈ 336 µM) | > 128 | > 128 | 2 (≈ 5.24 µM) | > 128 | 0.5 (≈ 1.31 µM) | 4 (≈ 10.5 µM) | 32 (≈ 83.9 µM) | 128 (≈ 336 µM) | > 128 | 64 (≈ 168 µM) | 64 (≈ 168 µM) | > 128 | 0.06 (≈ 0.157 µM) | CC1=C(C(=O)[O-])N2C(=O)[C@@H](Nc3cc[n+](Cc4ccccc4)cc3)[C@H]2SC1 | – |
| 8 (≈ 15.4 µM) | > 128 | 128 (≈ 246 µM) | < 0.06 | 128 (≈ 246 µM) | 0.125 (≈ 0.24 µM) | 0.25 (≈ 0.48 µM) | 1 (≈ 1.92 µM) | > 128 | 16 (≈ 30.7 µM) | 8 (≈ 15.4 µM) | 32 (≈ 61.5 µM) | 128 (≈ 246 µM) | 0.125 (≈ 0.24 µM) | Cn1nnnc1SCC1=C(C(=O)[O-])N2C(=O)[C@@H](Nc3cc[n+](Cc4ccc(C#N)cc4)cc3)[C@H]2SC1 | – |
| > 128 | > 128 | > 128 | 8 (≈ 17.6 µM) | > 128 | 4 (≈ 8.81 µM) | 2 (≈ 4.41 µM) | 64 (≈ 141 µM) | > 128 | 1 (≈ 2.2 µM) | > 128 | > 128 | > 128 | 32 (≈ 70.5 µM) | Cn1nnnc1SCC1=C(C(=O)[O-])N2C(=O)C(Nc3ccc(Cl)c[n+]3C)C2SC1 (stereo unspecified) | – |
| – | – | – | < 0.06 | – | < 0.06 | 0.5 (≈ 1.1 µM) | 0.5 (≈ 1.1 µM) | 128 (≈ 281 µM) | – | 0.5 (≈ 1.1 µM) | > 128 | – | – | CC1(C)SC2C(Nc3cc[n+](COCC(Cl)(Cl)Cl)cc3)C(=O)N2[C@H]1C(=O)[O-] (stereo partly specified) | – |
